Results collected from several papers.
Effect on: metabolic stability
Species: human
Matrix: liver microsomes

SMILES | setting | microsomal CLint [µL/min/mg]
CC(C)CCN(c1ccc(F)cc1)c1c(-c2ccccn2)nc2ccccn12 | 3 µM, pH 7.4 | 110
COc1cc2[nH]c(C)c(-c3ccc(S(=O)(=O)N(C)C)cc3)c(=O)c2cc1Cl | 1 µM | 17
Cc1cnc(Nc2ccnc3ccc(-c4ccc(S(=O)(=O)N5CCOCC5)cc4)cc23)s1 | – | 76.3
O=C(Nc1ccc2c(c1)B(O)OC2)Nc1ccc(F)c(C(F)(F)F)c1 | – | 13
Cc1nnc(Nc2ccnc3ccc(-c4ccc(S(=O)(=O)N5CCOCC5)cc4)cc23)nc1C | – | 114
Cc1cc(Nc2ccc(S(F)(F)(F)(F)F)cc2)n2nc(C(F)(F)F)nc2n1 | 1 µM, pH 7.4 | < 6
CCN(CC)CCNC(=O)c1c(C)[nH]c(/C=C2\C(=O)Nc3ccc(F)cc32)c1C | 1 µM, pH 7.4 | 19
CCOC(=O)c1c(-c2cc(F)cc(OC)c2)[nH]c2cc(OC)c(F)cc2c1=O | 19.8 µM, pH 7.4 | 50
Cn1cc(-c2nc(N3CCC(c4ccccn4)C3)c3ccccc3n2)cn1 (stereo not shown) | – | 118
COc1cc2[nH]c(C)c(-c3ccc(N4CCN(C)CC4)nc3)c(=O)c2cc1Cl | 1 µM | 34
O=C(N[C@H](Cc1ccccc1)C(=O)Nc1ccccc1N1CCOCC1)c1cccs1 | 2 µM, 40 min, pH 7.4 | 1370
CN(c1ccc(F)cc1)c1c(-c2ccc(F)cn2)nc2ccccn12 | 3 µM, pH 7.4 | 220
COc1ccc(Nc2ccnc3ccc(-c4ccc(S(=O)(=O)N5CCOCC5)cc4)cc23)cc1C | – | 131
COc1ccn2c(Nc3ccccc3F)c(-c3ccncn3)nc2c1 | 3 µM, pH 7.4 | 120
COc1cc2[nH]c(C)c(-c3cc4ccccc4o3)c(=O)c2cc1Cl | 1 µM | 29
CCC(F)(F)c1nc2nc(C)cc(Nc3ccc(C(F)(F)F)cc3)n2n1 | 1 µM, pH 7.4 | < 6
COc1cc2[nH]c(C)c(-c3ccc(-c4ccccc4)cc3)c(=O)c2cc1Cl | 1 µM | 14
CCOc1ccc2ccc(=O)oc2c1 | 1 µM, pH 7.4 | 146
C[C@H](C(=O)N[C@@H]1COc2ccccc2[C@H]1S(C)(=O)=O)c1ccc(F)cc1 | 1 µM | 2
Fc1ccc(Nc2c(-c3ccccn3)nc3ccccn23)c(F)c1 | 3 µM, pH 7.4 | 96

SMILES | setting | microsomal CLint [µL/min/mg]
CCn1ncc2c(N3CCC(c4ccccn4)C3)nc(-c3ccccn3)nc21 (stereo not shown) | – | < 1
O=S(=O)(c1ccc(-c2ccc3nccc(Nc4ccc5[nH]nnc5c4)c3c2)cc1)N1CCOCC1 | – | 52
COc1cc2[nH]c(C)c(-c3ccco3)c(=O)c2cc1Cl | 1 µM | 59
COc1ccc(CNc2c(CO)cnc3c(C4CC4)cc(C#N)cc23)cc1Cl | – | 80
COc1cc2[nH]c(C)c(-c3ccc(F)cc3)c(=O)c2cc1Cl | 1 µM | 31
CS(=O)(=O)c1ccc(-c2cnc(N)c(-c3ccc(C(F)(F)F)nc3)c2)cc1 | 1 µM | < 11.6
COc1ccc2nc(-c3cc(N(C)C)ccn3)c(Nc3ccc(F)cc3)n2c1 | 3 µM, pH 7.4 | 120
COc1ccc(-c2c(C)[nH]c3cc(OC)c(Cl)cc3c2=O)cc1 | 1 µM | < 7
c1ccc(-c2nc(N3CCc4cccnc4C3)c3ccccc3n2)nc1 | – | 64
Fc1ccc(Nc2c(Cn3cccn3)nc3ccccn23)cc1 | 3 µM, pH 7.4 | 45
c1ccc(-c2nc(N3CCCC(c4ccccn4)C3)c3ccccc3n2)nc1 (stereo not shown) | – | 113
O=S(=O)(c1ccc(-c2ccc3nccc(Nc4cncs4)c3c2)cc1)N1CCOCC1 | – | 29.5
Oc1cccc(-c2nc(N3CCC(c4ccccn4)C3)c3ccccc3n2)c1 (stereo not shown) | – | 165
Fc1ccc(Nc2c(-c3ncccc3F)nc3ccccn23)cc1 | 3 µM, pH 7.4 | 86
c1ccc(-c2nc(N3CCOCC3)c3ccccc3n2)nc1 | – | 58
COc1cc2[nH]c(C)c(-c3ccoc3)c(=O)c2cc1Cl | 1 µM | 93
c1ccc(-c2nc(NCc3nccs3)c3ccccc3n2)nc1 | – | 36
Fc1ccc(Nc2c(-c3ccccn3)nc3ccccn23)nc1 | 3 µM, pH 7.4 | 44
O=S(=O)(c1ccc(-c2ccc3nccc(Nc4ccncc4)c3c2)cc1)N1CCOCC1 | – | 82.4
Cc1cccc(CNc2nc(-c3ccccn3)nc3ccccc23)n1 | – | 63
